Laboratory results from ChEMBL document CHEMBL4433216, “Discovery of Stereospecific PARP-1 Inhibitor Isoindolinone NMS-P515” (ACS Med Chem Lett, 2019).
In brackets after ≈: the same amount, converted by molar mass.

Key:
[1] = Permeability of the compound in pH 7.4 HBSS at 10 uM incubated for 4 hrs by LC-MS/MS based PAMPA method; format: ADME; details: read-out: permeability
[2] = target: T1, Poly [ADP-ribose] polymerase 1 (Homo sapiens, UniProt P09874); experiment: Inhibition of PARP1 in human HeLa cells assessed as reduction in H2O2-induced PAR formation incubated for 30 mins followed by H2O2 addition for 15 mins by immunocytochemistry analysis; format: cell-based
[3] = Cmax in Balb Nu/Nu mouse at 10 mg/kg, po measured upto 24 hrs by HPLC-MS-MS analysis; format: ADME, organism-based; set-up: dose 10 mg/kg, route oral; details: in vivo
in vitro [4] = details: mouse, plasma
[5] = Half life in Balb Nu/Nu mouse at 10 mg/kg, iv measured upto 24 hrs by HPLC-MS-MS analysis; format: ADME, organism-based; details: in vivo
[6] = target: T2, Poly [ADP-ribose] polymerase tankyrase-1 (Homo sapiens, UniProt O95271); experiment: Displacement of fluorescent probe from human recombinant His-tagged TNKS1 catalytic domain (1091-1325 residues) by fluorescent polarization assay
T2 sequence (O95271 whole entry): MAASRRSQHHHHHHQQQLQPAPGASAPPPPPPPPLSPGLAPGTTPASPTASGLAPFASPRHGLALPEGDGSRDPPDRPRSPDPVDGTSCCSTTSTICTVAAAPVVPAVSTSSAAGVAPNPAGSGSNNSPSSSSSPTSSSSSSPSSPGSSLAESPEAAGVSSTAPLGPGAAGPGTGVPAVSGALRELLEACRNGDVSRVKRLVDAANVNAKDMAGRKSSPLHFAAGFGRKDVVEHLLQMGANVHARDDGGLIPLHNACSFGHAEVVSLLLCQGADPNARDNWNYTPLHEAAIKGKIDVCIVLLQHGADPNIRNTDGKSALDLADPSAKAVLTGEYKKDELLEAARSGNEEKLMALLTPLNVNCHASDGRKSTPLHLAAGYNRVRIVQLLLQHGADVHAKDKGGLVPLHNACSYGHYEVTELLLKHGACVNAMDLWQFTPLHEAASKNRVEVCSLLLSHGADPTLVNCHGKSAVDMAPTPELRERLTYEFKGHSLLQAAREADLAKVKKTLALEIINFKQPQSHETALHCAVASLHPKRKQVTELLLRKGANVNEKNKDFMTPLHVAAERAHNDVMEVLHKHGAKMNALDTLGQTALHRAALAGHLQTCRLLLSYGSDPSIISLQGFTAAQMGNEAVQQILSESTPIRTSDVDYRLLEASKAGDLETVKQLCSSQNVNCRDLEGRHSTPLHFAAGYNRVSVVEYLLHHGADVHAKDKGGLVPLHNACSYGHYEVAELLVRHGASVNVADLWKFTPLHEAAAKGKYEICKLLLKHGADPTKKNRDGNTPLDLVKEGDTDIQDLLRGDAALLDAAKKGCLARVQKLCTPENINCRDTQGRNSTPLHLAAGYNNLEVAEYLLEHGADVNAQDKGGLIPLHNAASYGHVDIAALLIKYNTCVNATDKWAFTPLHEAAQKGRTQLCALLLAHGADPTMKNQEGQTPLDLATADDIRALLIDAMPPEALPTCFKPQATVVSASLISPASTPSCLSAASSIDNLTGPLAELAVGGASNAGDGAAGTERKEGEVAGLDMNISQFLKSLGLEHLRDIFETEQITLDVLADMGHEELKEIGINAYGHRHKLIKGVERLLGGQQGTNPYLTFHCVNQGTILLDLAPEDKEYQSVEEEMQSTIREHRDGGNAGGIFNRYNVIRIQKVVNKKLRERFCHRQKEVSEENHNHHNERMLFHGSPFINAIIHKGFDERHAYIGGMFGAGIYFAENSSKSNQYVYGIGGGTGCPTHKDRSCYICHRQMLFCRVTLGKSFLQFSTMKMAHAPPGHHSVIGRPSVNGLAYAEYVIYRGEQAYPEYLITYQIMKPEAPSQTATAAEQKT
Procedure, shortened: (§1)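 Fluorescence polarization displacement assay measuring probe displacement from each ARTD enzyme. Results expressed as K_D.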

[7] = Toxicity in human Capan1 cells xenografted Balb athymic Nu/Nu mouse assessed as maximum body weight loss at 80 mg/kg, po qd administered for 12 days co-treated with 62.5 mg/kg, iv qd temozolomide for 5 days starting from day 3; details: in vivo
[8] = AUC (0 to infinity) in Balb Nu/Nu mouse at 10 mg/kg, iv measured upto 24 hrs by HPLC-MS-MS analysis; format: ADME, organism-based; set-up: dose 10 mg/kg, time infinity, route intravenous; details: in vivo
[9] = Solubility in pH 7 ammonium acetate buffer by LC-MS/MS analysis; format: physicochemical
[10] = Cmax in Balb Nu/Nu mouse at 10 mg/kg, iv measured upto 24 hrs by HPLC-MS-MS analysis; format: ADME, organism-based; set-up: dose 10 mg/kg, route intravenous; details: in vivo
[11] = Oral bioavailability in Balb Nu/Nu mouse at 10 mg/kg measured upto 24 hrs by HPLC-MS-MS analysis; format: ADME, organism-based; details: in vivo
Procedure, shortened: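 Oral PK in Harlan Nu/Nu mice, n = 3 per study, dosed per os at 10 mg/kg as a 0.5% methocel suspension. Bioavailability derived from oral versus iv exposure (AUC∞), with iv dosing in the same mouse strain.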

in vitro [12] = experiment: in vitro; set-up: dose or concentration left out as unconfirmed; details: rat, hepatocytes
[13] = target: Poly [ADP-ribose] polymerase 2 (Homo sapiens, UniProt Q9UGN5); experiment: Displacement of fluorescent probe from human recombinant full length His-tagged PARP2 by fluorescent polarization assay; procedure, shortened: as §1
[14] = AUC (0 to infinity) in Balb Nu/Nu mouse at 10 mg/kg, po measured upto 24 hrs by HPLC-MS-MS analysis; format: ADME, organism-based; set-up: dose 10 mg/kg, route oral, time infinity; details: in vivo
Cytochrome P450 2D6 = Cytochrome P450 2D6 (Homo sapiens, UniProt P10635); experiment: Inhibition of CYP2D6 (unknown origin); format: ADME
Procedure, shortened: (§2)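 Screen of eight P450 cytochrome isoforms, with IC50 determined for each isoform.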

[15] = Toxicity in human Capan1 cells xenografted Balb athymic Nu/Nu mouse assessed as maximum weight loss at 80 mg/kg, po qd administered for 12 days; format: organism-based; details: in vivo, 288 h
Procedure, shortened: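 BRCA-2 mutated Capan-1 pancreatic xenograft. The PARP-1 inhibitor was given orally as a methocel suspension at 80 mg/kg once daily for 12 days. Read-outs were maximal tumor growth inhibition and maximum body weight loss.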

[16] = target: T3, Protein mono-ADP-ribosyltransferase PARP3 (Homo sapiens, UniProt Q9Y6F1); experiment: Displacement of fluorescent probe from human recombinant His/GST-tagged PARP3 by fluorescent polarization assay; procedure, shortened: as §1
T3 sequence (Q9Y6F1 whole entry): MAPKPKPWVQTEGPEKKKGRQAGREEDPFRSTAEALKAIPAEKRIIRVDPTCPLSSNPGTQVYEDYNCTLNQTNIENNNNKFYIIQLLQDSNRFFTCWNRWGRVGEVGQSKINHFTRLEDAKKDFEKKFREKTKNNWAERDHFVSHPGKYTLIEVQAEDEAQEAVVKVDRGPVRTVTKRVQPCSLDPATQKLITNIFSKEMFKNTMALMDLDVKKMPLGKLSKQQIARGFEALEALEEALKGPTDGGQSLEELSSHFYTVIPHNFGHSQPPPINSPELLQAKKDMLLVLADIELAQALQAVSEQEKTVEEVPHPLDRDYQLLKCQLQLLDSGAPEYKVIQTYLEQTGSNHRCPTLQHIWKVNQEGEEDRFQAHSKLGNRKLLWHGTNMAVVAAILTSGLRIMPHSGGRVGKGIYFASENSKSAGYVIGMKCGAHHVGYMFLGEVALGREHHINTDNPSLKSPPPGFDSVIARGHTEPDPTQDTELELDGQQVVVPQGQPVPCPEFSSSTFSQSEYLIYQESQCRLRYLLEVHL

[17] = target: T1, Poly [ADP-ribose] polymerase 1; experiment: Displacement of fluorescent probe from human recombinant full length His-tagged PARP1 by fluorescent polarization assay
Cytochrome P450 2B6 = target: T4, Cytochrome P450 2B6 (Homo sapiens, UniProt P20813); experiment: Inhibition of CYP2B6 (unknown origin); format: ADME; procedure, shortened: as §2
T4 sequence (P20813 whole entry): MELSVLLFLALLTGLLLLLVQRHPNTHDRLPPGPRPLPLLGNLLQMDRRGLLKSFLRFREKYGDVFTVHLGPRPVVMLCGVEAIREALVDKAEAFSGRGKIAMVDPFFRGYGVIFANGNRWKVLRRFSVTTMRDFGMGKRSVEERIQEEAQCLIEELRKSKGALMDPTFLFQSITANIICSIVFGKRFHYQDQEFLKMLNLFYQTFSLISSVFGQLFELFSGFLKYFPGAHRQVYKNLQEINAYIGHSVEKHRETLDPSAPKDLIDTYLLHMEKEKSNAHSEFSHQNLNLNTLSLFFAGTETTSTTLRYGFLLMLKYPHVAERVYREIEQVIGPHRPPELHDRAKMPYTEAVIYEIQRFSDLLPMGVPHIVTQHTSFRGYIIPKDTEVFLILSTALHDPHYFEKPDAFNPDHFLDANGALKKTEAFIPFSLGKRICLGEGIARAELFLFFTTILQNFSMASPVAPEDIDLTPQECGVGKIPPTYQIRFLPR

[18] = target: T1, Poly [ADP-ribose] polymerase 1; experiment: Binding affinity to human recombinant His/GST-tagged PARP1 catalytic domain (655-end residues) by surface plasma resonance method
CAPAN-1 [19] = experiment: animal or person; details: Mus musculus, CAPAN-1, po, 288 h, read-out: GI
in vitro [20] = experiment: in vitro; set-up: dose or concentration left out as unconfirmed; details: human, liver microsomes
[21] = Permeability of the compound in pH 7.4 HBSS buffer assessed as percentage remained in membrane at 10 uM incubated for 4 hrs by LC-MS/MS based PAMPA method; format: ADME; details: pH 7.4, 4 h
[22] = Half life in Balb Nu/Nu mouse at 10 mg/kg, po measured upto 24 hrs by HPLC-MS-MS analysis; format: ADME, organism-based; details: in vivo
[23] = AUC (0 to infinity) in Balb Nu/Nu mouse at 5 mg/kg, iv measured upto 24 hrs by HPLC-MS-MS analysis; format: ADME, organism-based; set-up: dose 5 mg/kg, time infinity, route intravenous; details: in vivo
[24] = Cmax in Balb Nu/Nu mouse at 5 mg/kg, iv measured upto 24 hrs by HPLC-MS-MS analysis; format: ADME, organism-based; set-up: dose 5 mg/kg, route intravenous; details: in vivo
[25] = Half life in Balb Nu/Nu mouse at 5 mg/kg, iv measured upto 24 hrs by HPLC-MS-MS analysis; format: ADME, organism-based; details: in vivo
in vivo = details: Balb Nu/Nu, mouse, iv, 5 mg/kg
CAPAN-1 [26] = experiment: Antitumor activity against human Capan1 cells xenografted in Balb athymic Nu/Nu mouse assessed as maximal tumor growth inhibition at 62.5 mg/kg, iv qd for 5 days; format: functional; details: CAPAN-1, iv, 120 h, read-out: TGI
Procedure, shortened: (§3)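 Capan-1 pancreatic xenograft. Temozolomide was given alone at 62.5 mg/kg iv once daily for 5 days. Maximal tumor growth inhibition and maximum body weight loss were recorded.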

[27] = Toxicity in human Capan1 cells xenografted Balb athymic Nu/Nu mouse assessed as maximum weight loss at 62.5 mg/kg, iv qd for 5 days; format: organism-based; details: in vivo, 120 h; procedure, shortened: as §3

T1 sequence (P09874 whole entry): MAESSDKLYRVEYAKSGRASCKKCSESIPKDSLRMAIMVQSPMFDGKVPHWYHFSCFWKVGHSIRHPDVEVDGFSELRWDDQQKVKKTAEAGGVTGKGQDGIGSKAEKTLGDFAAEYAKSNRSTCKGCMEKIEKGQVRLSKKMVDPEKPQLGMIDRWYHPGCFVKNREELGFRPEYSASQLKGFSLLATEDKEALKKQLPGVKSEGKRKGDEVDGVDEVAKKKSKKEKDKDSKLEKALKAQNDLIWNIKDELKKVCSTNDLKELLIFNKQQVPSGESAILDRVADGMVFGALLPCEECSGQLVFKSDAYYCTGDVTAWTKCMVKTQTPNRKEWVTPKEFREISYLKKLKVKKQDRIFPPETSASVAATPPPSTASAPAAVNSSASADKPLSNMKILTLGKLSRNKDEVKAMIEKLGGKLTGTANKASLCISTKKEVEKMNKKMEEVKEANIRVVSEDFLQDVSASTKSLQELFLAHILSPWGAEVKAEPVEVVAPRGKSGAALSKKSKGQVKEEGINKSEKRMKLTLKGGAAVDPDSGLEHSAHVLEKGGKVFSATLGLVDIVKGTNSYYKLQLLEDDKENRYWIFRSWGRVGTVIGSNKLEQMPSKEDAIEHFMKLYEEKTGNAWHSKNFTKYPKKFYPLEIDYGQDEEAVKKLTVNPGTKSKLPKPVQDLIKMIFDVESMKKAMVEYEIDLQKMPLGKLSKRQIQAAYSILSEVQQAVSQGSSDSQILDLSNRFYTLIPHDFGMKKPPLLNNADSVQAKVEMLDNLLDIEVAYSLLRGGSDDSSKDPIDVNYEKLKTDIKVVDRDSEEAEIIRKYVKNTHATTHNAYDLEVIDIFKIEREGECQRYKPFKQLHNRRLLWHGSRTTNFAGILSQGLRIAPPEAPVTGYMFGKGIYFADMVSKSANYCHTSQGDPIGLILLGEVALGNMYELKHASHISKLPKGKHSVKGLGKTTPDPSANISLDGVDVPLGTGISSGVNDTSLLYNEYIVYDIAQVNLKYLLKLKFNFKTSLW
Cytochrome P450 2D6, sequence (P10635 whole entry, canonical isoform): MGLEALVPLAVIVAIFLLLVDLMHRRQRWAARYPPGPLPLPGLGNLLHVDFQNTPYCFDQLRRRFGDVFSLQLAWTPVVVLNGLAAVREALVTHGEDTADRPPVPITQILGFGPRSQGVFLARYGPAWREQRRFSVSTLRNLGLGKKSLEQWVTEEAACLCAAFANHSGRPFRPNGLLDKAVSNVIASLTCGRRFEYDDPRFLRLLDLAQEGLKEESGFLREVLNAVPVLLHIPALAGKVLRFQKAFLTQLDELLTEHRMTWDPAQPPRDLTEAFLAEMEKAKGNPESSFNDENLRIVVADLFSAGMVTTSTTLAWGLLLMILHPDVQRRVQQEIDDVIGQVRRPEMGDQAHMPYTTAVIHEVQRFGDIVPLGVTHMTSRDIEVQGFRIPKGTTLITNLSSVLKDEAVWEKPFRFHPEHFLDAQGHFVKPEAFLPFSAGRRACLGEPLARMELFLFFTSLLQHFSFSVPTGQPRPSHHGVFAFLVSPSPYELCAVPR
Poly [ADP-ribose] polymerase 2, sequence (Q9UGN5 whole entry): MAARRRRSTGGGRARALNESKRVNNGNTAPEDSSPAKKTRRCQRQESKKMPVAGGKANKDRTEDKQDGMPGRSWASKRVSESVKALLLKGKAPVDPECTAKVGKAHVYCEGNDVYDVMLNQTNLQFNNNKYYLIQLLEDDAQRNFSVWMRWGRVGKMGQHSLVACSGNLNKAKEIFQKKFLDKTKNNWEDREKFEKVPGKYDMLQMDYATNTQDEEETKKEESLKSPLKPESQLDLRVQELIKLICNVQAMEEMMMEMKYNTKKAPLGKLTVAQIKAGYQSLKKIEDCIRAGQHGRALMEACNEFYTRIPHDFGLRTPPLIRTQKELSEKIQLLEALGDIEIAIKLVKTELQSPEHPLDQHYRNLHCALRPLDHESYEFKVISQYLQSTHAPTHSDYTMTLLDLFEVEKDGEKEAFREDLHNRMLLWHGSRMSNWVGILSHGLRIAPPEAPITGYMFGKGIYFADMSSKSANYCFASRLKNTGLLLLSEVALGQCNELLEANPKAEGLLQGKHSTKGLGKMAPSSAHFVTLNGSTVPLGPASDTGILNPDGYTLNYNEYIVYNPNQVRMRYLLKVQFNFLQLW

SMILES	Papp at 4 h, 10 µM [1] [×10⁻⁶ cm/s]	IC50 [2] [nM]	Cmax [3] [nM]	fraction unbound (in vitro [4])	Kd [6] [nM]	solubility [9] [µM]	bioavailability [11] [%]	CLint scaled at 1.5 h (in vitro [12]) [mL/min/kg]	Kd [13] [nM]	AUC(0-inf) [14] [µM·h]	IC50 (Cytochrome P450 2D6) [nM]	Kd [16] [nM]	Kd [17] [nM]	IC50 (Cytochrome P450 2B6) [nM]	Kd [18] [nM]	CLint scaled at 0.5 h (in vitro [20]) [mL/min/kg]	permeability [21] [%]	half-life [22] [h]	further results
C[C@H]1c2cccc(C(N)=O)c2C(=O)N1C1CCN(C2CCCCC2)CC1	27.3	27	1400	0.13	> 10000	> 225	78.3	5	> 10000	4.9	> 31000	> 10000	< 30	> 31000	16	5	0	2.6	half-life [5]: 2.1 h; Activity [7]: 17%; AUC(0-inf) [8]: 8.2 µM·h; Cmax [10]: 4900 nM; Activity [15]: 6%; inhibition in vivo at 80 mg/kg (CAPAN-1 [19]): 48%
C[C@@H]1c2cccc(C(N)=O)c2C(=O)N1C1CCN(C2CCCCC2)CC1	–	162	–	–	–	–	–	–	–	–	–	–	1320	–	1760	–	–	–	–
Cn1nnc2c(C(N)=O)ncn2c1=O [TEMOZOLOMIDE]	–	–	–	–	–	–	–	–	–	–	–	–	–	–	–	–	–	–	inhibition in vivo at 62.5 mg/kg (CAPAN-1 [26]): 46%; Activity [27]: 8%

Continued by falling IC50 [2], values first:

Papp at 4 h, 10 µM [1] [×10⁻⁶ cm/s]	IC50 [2] [nM]	Cmax [3] [nM]	fraction unbound (in vitro [4])	Kd [6] [nM]	solubility [9] [µM]	bioavailability [11] [%]	CLint scaled at 1.5 h (in vitro [12]) [mL/min/kg]	Kd [13] [nM]	AUC(0-inf) [14] [µM·h]	IC50 (Cytochrome P450 2D6) [nM]	Kd [16] [nM]	Kd [17] [nM]	IC50 (Cytochrome P450 2B6) [nM]	Kd [18] [nM]	CLint scaled at 0.5 h (in vitro [20]) [mL/min/kg]	permeability [21] [%]	half-life [22] [h]	SMILES	further results
–	640	–	–	–	–	–	–	–	–	–	–	–	–	–	–	–	–	CC1c2cc(F)cc(C(N)=O)c2C(=O)N1C1CCN(C2CCCCC2)CC1 (racemic)	–
39.4	50	2500	0.05	> 10000	140 (≈ 49.8 µg/mL)	100	5	> 10000	13.5	600	> 10000	< 30	4900	–	5	8	3.1	CC1c2cccc(C(N)=O)c2C(=O)N1C1CCN(C2CCCCC2)CC1 (racemic)	AUC(0-inf) [23]: 6.3 µM·h; Cmax [24]: 2500 nM; half-life [25]: 1.8 h; Vd at 24 h (in vivo): 3.6 L/kg
